According to ChEMBL document CHEMBL1147890, “Synthesis of the new pseudo-symmetrical tamoxifen derivatives and their anti-tumor activity” (Bioorg Med Chem Lett, 2007):
The source made the active and inactive calls. The rule behind the calls is not given here.

Experiments:
HL-60 [1] = test: Antitumor activity against HL60 cells at 7.5 uM after 6 hrs by MTT assay; assay type: functional, Homo sapiens
How it was run: (§1)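 HL-60 human acute promyelocytic leukemia cells exposed for 0–6 h at final 2.5, 5, 7.5 and 10 µM. Viability read by MTT (mitochondrial succinic dehydrogenase reduces dye to formazan). Growth rate expressed against formazan absorbance at 0 h set to 1.0. SD, n = 5. IC50 taken as median growth-inhibitory concentration at 3 h or 6 h.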

HL-60 [2] = test: Antitumor activity against HL60 cells at 10 uM after 6 hrs by MTT assay; assay type: functional, Homo sapiens; how it was run: as §1
HL-60 [3] = test: Antitumor activity against HL60 cells after 6 hrs by MTT assay; assay type: functional, cell-based; conditions: Homo sapiens, HL-60, 6 h; how it was run: as §1
HL-60 [4] = test: Induction of apoptosis in HL60 cells assessed as DNA fragmentation at 9 uM by agarose gel electrophoresis; assay type: functional, cell-based; conditions: Homo sapiens
How it was run: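 Apoptosis versus necrosis judged by oligonucleosomal DNA cleavage on agarose gel electrophoresis. HL-60 cells treated 6 h at 9 µM final. Controls were medium only, tamoxifen, ethanol and actinomycin D.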

HL-60 [5] = test: Antitumor activity against HL60 cells at 5 uM after 6 hrs by MTT assay; assay type: functional, Homo sapiens; how it was run: as §1
HL-60 [6] = test: Antitumor activity against HL60 cells at 5 ug/ml after 4 hrs by MTT assay; assay type: functional, Homo sapiens
How it was run: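 HL-60 cells given 5 µg/mL. Viability measured by MTT formazan absorbance after 4 h and expressed relative to the 0 h reading.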

HL-60 [7] = test: Antitumor activity against HL60 cells after 3 hrs by MTT assay; assay type: functional, cell-based; conditions: Homo sapiens, HL-60, 3 h; how it was run: as §1

IC50 (HL-60 [3]) | IC50 (HL-60 [7]) | SMILES | Activity (HL-60 [1]) | Activity (HL-60 [2]) | Activity (HL-60 [4]) | Activity (HL-60 [5]) | Activity (HL-60 [6])
5 µM | – | CCC(=C(c1ccc(OCCN2CCCCC2)cc1)c1ccc(OCCN2CCCCC2)cc1)c1ccccc1 | >80% | >80% | Active | – | –
3 µM | 4 µM | CCC(=C(c1ccc(OCCN2CCCC2)cc1)c1ccc(OCCN2CCCC2)cc1)c1ccccc1 | >90% | >90% | Active | >90% | >90%
